# Source: PubChem BioAssay (several laboratories)
# BaF3 tox: parental Ba/F3 viability inhibition as JAK2V617F counter-screen | CellTiter-Glo ATP luminescence | inhibition, % at 5.6 µM | 1.1% of 220,000 active | AID 1486;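 active = inhibition above a per-campaign cutoff, the mean inhibition of all tested compounds plus 3 SD, cut at about 27% in these data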
# bCat nuc transl: alters nuclear translocation of beta-catenin in HeLa cells. nuclear translocation activity, % at 5 µM. immunofluorescence imaging. 0.3% of 190,000 active. AID 1665;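 active = nuclear translocation activity above 50% at 5 µM, with a well cell count of 50 or more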;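 also: per-cell ratio of nuclear to cytoplasmic median beta-catenin stain intensity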
#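 assay system = human HeLa cells, endogenous beta-catenin | times = compound treatment 24 h, 37°C, 5% CO2 | detection = Anti-beta-catenin immunofluorescence on PFA-fixed, Triton-permeabilized cells, DAPI nuclei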
# L major viab: Leishmania major promastigote growth inhibition | Leishmania major promastigotes, resazurin fluorescence viability | inhibition, % at 10 µM | 9% of 200,000 active | AID 1063; in the data active = inhibition above about 50%;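 also: promastigotes grown with compound for 44 hours at 28 °C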
# APP transl inh: APP translation inhibition. SH-SY5Y APP 5'UTR-luciferase reporter, luminescence. inhibition, % at 2 µM. 0.82% of 190,000 active. AID 1285;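 active = inhibition above a set limit, derived from the sample mean plus 3 SD, cut at about 45% in these data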
# Ba/F3 V617F tox: reduce viability of Ba/F3 cells dependent on JAK2V617F | inhibition, % at 5.6 µM | AID 1446 | Ba/F3 EpoR-JAK2V617F viability, ATP luminescence | 1.1% of 220,000 active;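 active = inhibition above the campaign mean plus 3 SD over all tested compounds, cut at about 24% in these data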;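 also: cytokine-independent growth of Ba/F3 cells driven by EpoR plus mutant JAK2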
# MT stabilizer: stabilizes microtubules in HeLa cells; 0.83% of 200,000 active; AID 2205; HeLa tubulin immunostaining HCS, 24 h; share of cells brighter than vehicle mean+2SD; % tubulin-high responders, % at 10 µM;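 active = plate Z-score above 3 for both tubulin-high and condensed-nucleus cell shares, with cell loss under 80%, at 10 µM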;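 also: anti alpha tubulin signal scored within the nucleus-defined area of each cell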
# Numbers stand for hits; - = inactive; . = not tested or not shown. The list is not random: actives were taken first. Their share in the collection is about 9.6%.
SMILES,BaF3 tox,bCat nuc transl,L major viab,APP transl inh,Ba/F3 V617F tox,MT stabilizer
COc1ccc(C(=O)/C(=C/O)N=Nc2ccc(F)cc2)cc1,-,-,61,-,-,-
Cc1cc2cc(C(c3nnnn3Cc3ccccc3)N3CCc4ccccc43)c(=O)[nH]c2cc1C (centres undefined),-,-,99,-,-,-
Cc1ccccc1C(=O)/C(C#N)=N/Nc1c(C)n(C)n(-c2ccccc2)c1=O,-,-,-,68,-,-
O=C(CS(=O)(=O)Cc1ccccc1)N1CCN(Cc2ccc3c(c2)OCO3)CC1,-,-,69,-,-,-
COc1ccc2[nH]c3c(N4CC(C)OC(C)C4)ncnc3c2c1 (centres undefined),-,.,-,-,-,-
O=C(N/N=C1/CCCc2ccccc21)c1cc([N+](=O)[O-])cc([N+](=O)[O-])c1,-,-,-,-,-,-
FC(F)(F)c1ccc(Oc2ccc3cc(Br)ccc3c2)nc1,-,-,-,-,-,-
Cc1ccc(S(=O)(=O)N2CCCC2C(=O)Nc2nc3ccccc3s2)cc1 (centres undefined),-,-,-,-,-,-
Cc1nn(C)c(C)c1CN(C)S(=O)(=O)c1ccc2ccccc2c1,46,-,-,47,46,-
CCCCOC(=O)c1ccc(NC(=O)C(=O)NCCN(C)C)cc1,-,-,.,.,-,.
COc1cccc(CNc2ccc(S(N)(=O)=O)cc2)c1OCc1ccccc1F,-,-,65,-,-,-
O=S(=O)(Nc1ccc(-c2nc3cccnc3s2)cc1)c1ccccc1F,-,-,.,.,-,.
COc1ccc(/C=C2\SC(=O)N=C2N)cc1,-,-,57,-,-,-
COC(=O)Cc1csc(Nc2ccccc2Cl)n1,-,-,-,-,-,-
Fc1ccc(C2=Nn3c(nnc3-c3n[nH]c4c3CCC4)SC2)cc1,-,-,51,-,-,-
Cc1cc(O)c(/C=N/Nc2ccc(F)cc2)c(=O)o1,-,-,70,-,-,-
Clc1ccc(-[n+]2c(-c3cccc(Br)c3)[nH]c3nc4ccccc4nc32)cc1,-,-,.,.,-,.
COc1ccc(N=Nc2nc(-c3ccccc3)c(-c3ccccc3)[nH]2)cc1,-,-,87.2,-,-,-
N/C(=N\O)c1ccc(Cl)cc1Cl,-,-,.,.,-,.
CC(C)NC(=O)Cn1cc(C(=O)COc2ccccc2)c2ccccc21,-,-,-,-,-,-
Cc1cc(C)cc(-n2c(C)cc(C(=S)N3CCOCC3)c2C)c1,-,-,55,-,-,-
COC(=O)C1=C(C(=O)OC)[C@@H]2N(Cc3ccccc3)c3ccccc3[C@@]23C[C@@H](CO)N(C(=O)NC2CCCC2)C3=N1,.,-,.,.,.,.
CCN(CC)CCCNC(=O)CNC(=S)N(CCCN1CCOCC1)Cc1cccs1,-,-,-,-,-,-
Cc1ccc(CN2CCNC(=O)C2CC(=O)N2CCN(c3ncccn3)CC2)o1 (centres undefined),-,-,-,-,-,-
Cc1cccc(NC(=S)NC2CC3CCCC(C2)N3Cc2cccs2)c1 (centres undefined),-,-,89,-,-,-
SMILES,BaF3 tox,bCat nuc transl,L major viab,APP transl inh,Ba/F3 V617F tox,MT stabilizer
Cc1cccc(NC(=O)Cn2nnc3ccccc32)c1,-,-,-,-,-,-
O=C(N1CCCC1)C(F)(F)Oc1ccc(F)cc1,-,-,-,-,-,-
CC(=O)C12C3C4C(C5C1C3C5(Br)C41OCCO1)C21OCCO1 (centres undefined),-,.,-,-,-,-
COc1cc(C=C(c2nc3ccccc3s2)c2nc3ccccc3s2)cc(OC)c1O,-,-,95,-,-,-
Cc1nn(CCO)c(N)c1C1(O)C(=O)Nc2c(Cl)cc(Cl)cc21 (centres undefined),-,-,-,-,-,-
Cc1ccccc1NC(=O)CCN1CCCC1,-,-,-,-,-,-
O=C(CCCN1C(=O)/C(=C/c2ccccc2)SC1=S)Nc1cccc(O)c1,-,-,65,-,-,-
COc1ccccc1NS(=O)(=O)c1cccc(C(=O)N/N=C(\C)c2ccc(-n3ccnc3)cc2)c1,-,-,100,.,-,-
CCc1ccc(NC(=O)C2(c3ccccc3)CC2(Cl)Cl)cc1 (centres undefined),-,-,96,-,-,-
COc1cccc(C(=O)Nc2sc3c(c2C#N)CCN(C(C)=O)C3)c1,81,53,-,92,76,28
Cn1c(=O)oc2cc(S(=O)(=O)Nc3ccc4c(c3)OCO4)ccc21,-,-,66,-,-,-
CCOCc1cc(=O)[nH]c(SC)n1,-,-,.,.,-,.
COc1cc(/C=C/C(=O)N2CCN(c3n[nH]c(=O)[nH]c3=O)CC2)cc(OC)c1OC,-,-,-,-,-,-
COc1ccc(NC(=O)c2ccsc2NC(C)=O)cc1,-,-,-,-,-,-
COc1cc(/C=N/n2cnnc2)ccc1OCCOc1ccccc1,-,-,-,-,-,-
CCN1CCN(Cc2nc3c(c(=O)n(C)c(=O)n3C)n2Cc2cccc3ccccc23)CC1,-,-,92,-,-,-
Cc1ccc(OCCn2c(CCNC(=O)C(C)C)nc3ccccc32)cc1,-,-,-,-,-,-
Cc1ccc(OCCn2c(CCCO)nc3ccccc32)cc1,-,-,54.2,-,-,-
COc1cccc(C2NC(=O)c3ccccc3O2)c1OCc1ccccc1F (centres undefined),-,-,84,-,-,-
O=C(c1ccccc1)c1nccn1-c1ccc(Cl)nn1,-,-,.,.,-,.
O=C1COc2ccc(C(=O)COC(=O)c3cc(S(=O)(=O)NCc4ccccc4)ccc3O)cc2N1,-,-,.,.,-,.
CCOC(=O)C1=C(N)Oc2cc(O)ccc2C1c1cccc([N+](=O)[O-])c1 (centres undefined),-,-,-,-,-,15
COC(=O)c1ccc(CSc2nc3c(c(=O)n2-c2ccc(F)cc2)SCC3)o1,-,-,100,-,-,-
COc1ccc(-n2cnc3c(sc4nc(N5CCOCC5)c5c(c43)CCCC5)c2=O)cc1,-,-,87,-,-,-
CCc1nc(NCCCn2ccnc2)c2oc3ccccc3c2n1,-,-,-,-,-,-
SMILES,BaF3 tox,bCat nuc transl,L major viab,APP transl inh,Ba/F3 V617F tox,MT stabilizer
Cc1cccc(OCCCC(=O)Nc2nc3ccccc3[nH]2)c1,-,-,-,-,-,-
CN1CCN(Cc2nc3ccccc3c(=O)n2Cc2nc(-c3ccc4ccccc4c3)cs2)CC1,-,-,100.3,-,101.8,-
CSCCC(NS(=O)(=O)c1ccc(Cl)cc1)C(=O)OCC(=O)c1ccc(F)cc1 (centres undefined),-,-,-,-,-,-
COC(=O)c1ccc(Oc2cc(C)nc(SC)n2)cc1,-,-,-,86.4,-,50.9
CCOC(=O)Nc1ccc2c(c1)ncn2C1CCCCC1,-,-,84.0,-,-,-
COc1cc(CN2CC(=O)N(c3ccc(C)c(C)c3)C2=S)cc(OC)c1OC,-,-,94.0,-,-,-
COc1ccc(NC(=O)CSc2nnnn2C)cc1,-,-,-,-,-,-
Oc1c(CN2CCN(c3ccccn3)CC2)cc(Cl)c2cccnc12,-,-,100,78,-,-
CCOC(=O)N1CCN(CC(O)COCCC23CC4CC(CC(C4)C2)C3)CC1 (centres undefined),-,.,87,-,-,-
